In ChEMBL document CHEMBL2396629, “Synthesis and biological evaluation of 4,5-dihydro-1H-pyrazole derivatives as potential nNOS/iNOS selective inhibitors. Part 2: Influence of diverse substituents in both the phenyl moiety and the acyl group” (Bioorg Med Chem, 2013):

Columns and labels:
[1] = biological target: Nitric oxide synthase, inducible (Homo sapiens) (UniProt P35228); test: Inhibition of recombinant iNOS (unknown origin) assessed as conversion of L-[3H]-arginine to L-[3H]-citrulline at 1 mM after 30 mins
How it was run: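 Recombinant iNOS was tested with each compound at 1 mM. Activity is expressed relative to control and reported as % inhibition. Each value is the mean of three experiments, each run in triplicate.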

Nitric oxide synthase 1 [2] = biological target: T1, Nitric oxide synthase 1 (Homo sapiens, UniProt P29475); test: Inhibition of recombinant nNOS (unknown origin) assessed as conversion of L-[3H]-arginine to L-[3H]-citrulline at 1 mM after 30 mins
How it was run: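 Recombinant nNOS (21.05 nmol/min/mg) in 25 mM Tris-HCl pH 7.6 with DTT, H4-biopterin, FAD, inosine, BSA, CaCl2, L-arginine and 50 nM L-[3H]-arginine. Compound at 1 mM; 37 °C, 30 min. Stopped with cold HEPES/EGTA/L-citrulline pH 5.5, Dowex-50W (Na+) separation, [3H]-citrulline by scintillation. NADPH-omitted blank subtracted. Mean of three experiments in triplicate.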

Nitric oxide synthase 1 [3] = biological target: T1, Nitric oxide synthase 1; test: Inhibition of recombinant nNOS (unknown origin) assessed as conversion of L-[3H]-arginine to L-[3H]-citrulline after 30 mins
How it was run: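 Bredt–Snyder radiometric citrulline assay using recombinant nNOS in 25 mM Tris-HCl pH 7.6 with DTT, H4-biopterin, FAD, inosine, BSA, 0.1 mM CaCl2, L-arginine and 50 nM L-[3H]-arginine. Incubated at 37 °C for 30 min, then Dowex-50W separation and scintillation counting. Blank without NADPH subtracted. IC50 given in mM.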

T1 sequence (P29475 whole entry): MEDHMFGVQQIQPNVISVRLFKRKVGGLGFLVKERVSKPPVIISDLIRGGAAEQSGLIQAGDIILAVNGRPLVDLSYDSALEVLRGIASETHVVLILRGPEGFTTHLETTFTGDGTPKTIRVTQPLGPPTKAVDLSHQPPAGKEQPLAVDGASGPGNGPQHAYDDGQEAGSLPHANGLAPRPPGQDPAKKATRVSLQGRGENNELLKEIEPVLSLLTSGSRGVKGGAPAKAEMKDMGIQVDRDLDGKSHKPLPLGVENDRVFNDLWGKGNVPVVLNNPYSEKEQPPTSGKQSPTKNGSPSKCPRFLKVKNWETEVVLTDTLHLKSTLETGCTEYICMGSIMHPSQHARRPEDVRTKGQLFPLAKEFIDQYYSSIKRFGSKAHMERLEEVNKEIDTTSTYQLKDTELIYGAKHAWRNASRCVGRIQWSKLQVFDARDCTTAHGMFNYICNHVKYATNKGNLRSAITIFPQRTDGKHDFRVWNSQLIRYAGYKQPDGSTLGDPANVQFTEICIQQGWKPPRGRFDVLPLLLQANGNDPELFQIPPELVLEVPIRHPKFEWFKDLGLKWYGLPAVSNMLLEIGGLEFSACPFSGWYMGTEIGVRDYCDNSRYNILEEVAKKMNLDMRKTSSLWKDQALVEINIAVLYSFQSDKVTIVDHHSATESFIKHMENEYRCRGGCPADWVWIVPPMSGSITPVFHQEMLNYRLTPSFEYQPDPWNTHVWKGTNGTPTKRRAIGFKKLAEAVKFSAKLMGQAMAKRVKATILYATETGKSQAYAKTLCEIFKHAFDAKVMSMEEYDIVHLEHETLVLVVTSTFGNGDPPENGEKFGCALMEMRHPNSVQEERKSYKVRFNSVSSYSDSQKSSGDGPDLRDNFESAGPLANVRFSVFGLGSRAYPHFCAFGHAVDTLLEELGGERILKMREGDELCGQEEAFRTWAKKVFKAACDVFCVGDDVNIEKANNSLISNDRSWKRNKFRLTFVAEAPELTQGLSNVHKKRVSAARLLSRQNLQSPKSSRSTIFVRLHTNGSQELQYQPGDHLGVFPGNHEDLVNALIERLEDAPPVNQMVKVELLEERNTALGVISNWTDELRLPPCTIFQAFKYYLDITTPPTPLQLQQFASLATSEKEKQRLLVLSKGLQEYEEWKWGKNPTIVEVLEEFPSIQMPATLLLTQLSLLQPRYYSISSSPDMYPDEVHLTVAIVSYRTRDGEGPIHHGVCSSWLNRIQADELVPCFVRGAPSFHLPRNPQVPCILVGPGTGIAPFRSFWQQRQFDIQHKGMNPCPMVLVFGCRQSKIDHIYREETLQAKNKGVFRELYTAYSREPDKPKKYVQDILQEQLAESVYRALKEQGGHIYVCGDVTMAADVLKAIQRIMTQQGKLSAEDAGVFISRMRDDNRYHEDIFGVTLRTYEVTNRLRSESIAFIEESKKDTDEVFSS
Sequence of Nitric oxide synthase, inducible (Homo sapiens) (P35228 whole entry): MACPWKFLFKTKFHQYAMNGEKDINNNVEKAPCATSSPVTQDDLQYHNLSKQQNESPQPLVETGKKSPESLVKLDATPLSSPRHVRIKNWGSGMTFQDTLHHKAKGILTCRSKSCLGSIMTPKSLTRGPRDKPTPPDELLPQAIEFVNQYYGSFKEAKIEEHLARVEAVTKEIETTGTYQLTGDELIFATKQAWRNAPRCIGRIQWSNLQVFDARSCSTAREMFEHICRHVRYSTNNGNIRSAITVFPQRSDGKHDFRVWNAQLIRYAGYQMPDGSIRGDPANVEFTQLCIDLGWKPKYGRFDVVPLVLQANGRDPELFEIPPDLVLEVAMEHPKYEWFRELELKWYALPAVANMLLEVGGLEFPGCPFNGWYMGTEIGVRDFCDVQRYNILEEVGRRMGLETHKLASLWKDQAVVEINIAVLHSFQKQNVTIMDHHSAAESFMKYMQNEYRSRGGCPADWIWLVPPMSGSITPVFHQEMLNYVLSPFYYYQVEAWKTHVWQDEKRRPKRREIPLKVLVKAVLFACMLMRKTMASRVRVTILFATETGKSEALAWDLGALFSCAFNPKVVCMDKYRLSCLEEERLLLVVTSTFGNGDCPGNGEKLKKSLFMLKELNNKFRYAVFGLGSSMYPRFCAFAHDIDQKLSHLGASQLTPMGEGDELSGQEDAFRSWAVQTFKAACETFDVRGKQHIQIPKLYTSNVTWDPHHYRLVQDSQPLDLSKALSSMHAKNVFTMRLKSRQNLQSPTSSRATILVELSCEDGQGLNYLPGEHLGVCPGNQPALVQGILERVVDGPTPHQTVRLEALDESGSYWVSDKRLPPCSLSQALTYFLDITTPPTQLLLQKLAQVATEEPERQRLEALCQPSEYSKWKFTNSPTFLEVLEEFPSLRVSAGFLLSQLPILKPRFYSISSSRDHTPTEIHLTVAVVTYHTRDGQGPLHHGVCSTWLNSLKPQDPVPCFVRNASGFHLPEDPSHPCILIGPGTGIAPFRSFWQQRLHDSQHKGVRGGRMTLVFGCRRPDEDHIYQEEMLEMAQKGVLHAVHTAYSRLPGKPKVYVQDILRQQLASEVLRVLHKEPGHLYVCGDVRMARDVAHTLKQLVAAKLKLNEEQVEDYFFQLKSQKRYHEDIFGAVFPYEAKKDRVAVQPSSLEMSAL

Compound | inhibition [1] [%] | inhibition (Nitric oxide synthase 1 [2]) [%] | IC50 (Nitric oxide synthase 1 [3]) [µM]
Nc1cc(Cl)c(Cl)cc1C1=NN(C(=O)Cc2ccccc2)CC1 | 49.2 | 21.6 | 
COc1cc(N)c(C2=NN(C(=O)c3ccccc3)CC2)c(OC)c1OC | 8.14 | 62.9 | 530
COc1cc(N)c(C2=NN(C(=O)CCc3ccccc3)CC2)c(OC)c1OC | 18.3 | 82.5 | 400
Nc1ccccc1C1=NN(C(=O)c2ccccc2)CC1 | 8.7 | 57 | 
COc1cc(N)c(C2=NN(C(=O)C3CC3)CC2)cc1OC | 25.2 | 19.6 | 
COc1cc(N)c(C2=NN(C(=O)Cc3ccccc3)CC2)c(OC)c1OC | 23.4 | 48.4 | 
Nc1cc(Cl)c(Cl)cc1C1=NN(C(=O)c2ccccc2)CC1 | 36.1 | 0.62 | 
COc1ccc(N)c(C2=NN(C(=O)C3CCCCC3)CC2)c1 | 13.2 | 62.2 | 
COc1cc(N)c(C2=NN(C(=O)CCc3ccccc3)CC2)cc1OC | 23.7 | 55.3 | 880
Nc1cc(Cl)c(Cl)cc1C1=NN(C(=O)CCc2ccccc2)CC1 | 50.2 | 2.97 | 
COc1ccc(N)c(C2=NN(C(=O)C3CCCC3)CC2)c1 | 1.85 | 49.9 | 
COc1cc(N)c(C2=NN(C(=O)c3ccccc3)CC2)cc1OC | 28.9 | 25.1 | 
COc1ccc(N)c(C2=NN(C(=O)c3ccccc3)CC2)c1 | 12.2 | 58.9 | 
Nc1ccccc1C1=NN(C(=O)Cc2ccccc2)CC1 | 2.31 | 2.68 | 
COc1ccc(N)c(C2=NN(C(=O)CCc3ccccc3)CC2)c1 | 21.2 | 25.9 | 
COc1cc(N)c(C2=NN(C(=O)Cc3ccccc3)CC2)cc1OC | 21 | 35.1 | 
COc1cc(N)c(C2=NN(C(=O)C3CC3)CC2)c(OC)c1OC | 30.1 | 0.05 | 
CC(=O)N1CCC(c2ccccc2N)=N1 | 7.73 | 33.7 | 
Nc1ccccc1C1=NN(C(=O)CCc2ccccc2)CC1 | 5.64 | 7.36 | 
COc1ccc(N)c(C2=NN(C(=O)Cc3ccccc3)CC2)c1 | 15 | 0.03 | 
Nc1cc(Cl)c(Cl)cc1C1=NN(C(=O)C2CC2)CC1 | 15.5 | 50.5 | 
COc1ccc(N)c(C2=NN(C(=O)C3CCC3)CC2)c1 | 1.91 | 38.3 | 
Nc1ccccc1C1=NN(C(=O)C2CC2)CC1 | 14.8 | 38.8 | 

Continued, values first:

inhibition [1] [%] | inhibition (Nitric oxide synthase 1 [2]) [%] | IC50 (Nitric oxide synthase 1 [3]) [µM] | Compound
17 | 61.1 |  | Nc1ccc(Cl)cc1C1=NN(C(=O)c2ccccc2)CC1
1.03 | 47.6 |  | CC(=O)N1CCC(c2cc(Cl)ccc2N)=N1
20.4 | 53.3 |  | CCC(=O)N1CCC(c2cc(OC)ccc2N)=N1
6.88 | 36.5 |  | CCC(=O)N1CCC(c2ccccc2N)=N1
18.9 | 70.2 |  | Nc1ccc(Cl)cc1C1=NN(C(=O)C2CC2)CC1
19.9 | 62.2 |  | COc1ccc(N)c(C2=NN(C(=O)C3CC3)CC2)c1
0.18 | 49.8 |  | CCCCC(=O)N1CCC(c2cc(OC)ccc2N)=N1
13.1 | 34.7 |  | CCCC(=O)N1CCC(c2cc(OC)ccc2N)=N1
0.29 | 34.4 |  | CCCC(=O)N1CCC(c2cc(Cl)ccc2N)=N1
31.4 | 32.4 |  | Nc1ccc(Cl)cc1C1=NN(C(=O)CCc2ccccc2)CC1
 | 52.4 |  | CCCC(=O)N1CCC(c2ccccc2N)=N1
34.6 | 18.2 |  | Nc1ccc(Cl)cc1C1=NN(C(=O)Cc2ccccc2)CC1
20.4 | 38 |  | COc1ccc(N)c(C2=NN(C(C)=O)CC2)c1
13.7 | 46.1 |  | CCC(=O)N1CCC(c2cc(Cl)ccc2N)=N1
